Series [1] has as its target T1, expressed CYP2B6 (Homo sapiens, UniProt P20813).
T1 sequence (P20813 1-491): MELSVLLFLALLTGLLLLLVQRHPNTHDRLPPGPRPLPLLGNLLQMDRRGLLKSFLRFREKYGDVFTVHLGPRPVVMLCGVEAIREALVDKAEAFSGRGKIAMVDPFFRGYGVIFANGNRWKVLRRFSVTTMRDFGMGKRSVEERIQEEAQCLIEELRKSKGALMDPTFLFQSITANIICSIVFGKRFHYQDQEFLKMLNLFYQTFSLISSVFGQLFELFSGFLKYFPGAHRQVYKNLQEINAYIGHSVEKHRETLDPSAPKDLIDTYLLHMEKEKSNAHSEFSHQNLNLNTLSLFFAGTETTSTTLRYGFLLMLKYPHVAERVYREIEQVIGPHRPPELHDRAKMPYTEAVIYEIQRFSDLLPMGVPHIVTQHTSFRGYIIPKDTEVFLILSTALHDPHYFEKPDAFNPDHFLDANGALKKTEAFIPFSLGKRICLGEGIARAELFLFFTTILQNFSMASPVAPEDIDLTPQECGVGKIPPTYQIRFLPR
Put plainly: Incubation with expressed CYP2B6. The class given is in vitro ADME. The note with it: for depletion of substrate from the incubation mixture: data not shown; for Vmax: expressed CYP2B6 13 pmol, 37°C, 15 min.

Series [2] addresses T2, expressed CYP2A6 (Homo sapiens, UniProt P11509).
T2 sequence (P11509 1-494): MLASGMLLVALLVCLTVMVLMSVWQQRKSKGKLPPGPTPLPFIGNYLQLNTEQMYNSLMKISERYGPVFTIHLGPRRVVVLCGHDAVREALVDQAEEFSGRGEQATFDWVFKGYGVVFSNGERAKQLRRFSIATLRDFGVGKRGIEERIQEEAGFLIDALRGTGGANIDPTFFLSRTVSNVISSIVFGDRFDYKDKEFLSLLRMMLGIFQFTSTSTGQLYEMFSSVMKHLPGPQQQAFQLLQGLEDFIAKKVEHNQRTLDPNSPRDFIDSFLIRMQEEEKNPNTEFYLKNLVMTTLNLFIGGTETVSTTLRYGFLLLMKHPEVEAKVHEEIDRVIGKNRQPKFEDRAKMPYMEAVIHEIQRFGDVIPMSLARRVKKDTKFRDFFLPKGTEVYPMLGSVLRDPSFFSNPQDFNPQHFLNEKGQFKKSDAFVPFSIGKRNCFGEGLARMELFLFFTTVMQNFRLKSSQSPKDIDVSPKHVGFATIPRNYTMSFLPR
Put plainly: Incubation with expressed CYP2A6. The class given is in vitro ADME. The settings on record: for depletion of substrate from the incubation mixture: expressed CYP2A6, data not shown; for Vmax: expressed CYP2A6 13 pmol, 37°C, 15 min.

Series [3] has as its system expressed human P450s (1A2, 2A6, 2B6, 2C8, 2C9, 2C19, 2D6, 2E1, 3A4, and 3A5). Nature of the series: Incubation with panel of 10 expressed CYPs. The class given is in vitro ADME. The settings on record: for disappearance of substrate, other isoforms (no appreciable effect, cutoff): expressed isoforms other than CYP2A6, CYP2B6, CYP2C19. Put shortly: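 Qualitative isoform screen. Baculovirus-insect cell-expressed human CYP1A2, 2A6, 2B6, 2C8, 2C9, 2C19, 2D6, 2E1, 3A4 or 3A5 with oxidoreductase (13–26 pmol) was incubated at 37°C with 10 μM (R)- or (S)-ketamine, or (R,S)-, (R)- or (S)-norketamine. The NADPH-generating system contained NADP, glucose 6-phosphate, MgCl2 and glucose-6-phosphate dehydrogenase. Ketamine incubations ran 15 min. Products measured by LC/MS/MS.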

For series [4], the target named is expressed CYP2C19 (Homo sapiens, UniProt P33261). Nature of the series: Incubation with expressed CYP2C19. The class given is in vitro ADME. The note with it: data not shown.
Sequence of expressed CYP2C19 (P33261 whole entry): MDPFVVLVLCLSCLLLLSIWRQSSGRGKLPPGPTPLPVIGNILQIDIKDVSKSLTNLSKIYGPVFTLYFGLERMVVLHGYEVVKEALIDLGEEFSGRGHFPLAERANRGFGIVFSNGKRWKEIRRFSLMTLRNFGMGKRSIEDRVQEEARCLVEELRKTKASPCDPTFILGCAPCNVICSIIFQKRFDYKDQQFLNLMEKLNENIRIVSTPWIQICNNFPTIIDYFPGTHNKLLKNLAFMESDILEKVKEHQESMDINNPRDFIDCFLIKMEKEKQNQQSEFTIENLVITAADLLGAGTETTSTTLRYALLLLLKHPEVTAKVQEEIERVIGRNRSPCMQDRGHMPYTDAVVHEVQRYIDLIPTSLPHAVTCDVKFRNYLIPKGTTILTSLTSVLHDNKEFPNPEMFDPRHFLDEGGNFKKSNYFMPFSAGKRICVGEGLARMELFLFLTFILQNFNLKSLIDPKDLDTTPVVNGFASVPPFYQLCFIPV
Series [5] deals with expressed CYP3A5 (Homo sapiens, UniProt P20815). Nature of the series: Incubation with expressed CYP3A5. The class given is in vitro ADME. The note with it: expressed CYP3A5 13 pmol, 37°C, 15 min.
Sequence of expressed CYP3A5 (P20815 whole entry): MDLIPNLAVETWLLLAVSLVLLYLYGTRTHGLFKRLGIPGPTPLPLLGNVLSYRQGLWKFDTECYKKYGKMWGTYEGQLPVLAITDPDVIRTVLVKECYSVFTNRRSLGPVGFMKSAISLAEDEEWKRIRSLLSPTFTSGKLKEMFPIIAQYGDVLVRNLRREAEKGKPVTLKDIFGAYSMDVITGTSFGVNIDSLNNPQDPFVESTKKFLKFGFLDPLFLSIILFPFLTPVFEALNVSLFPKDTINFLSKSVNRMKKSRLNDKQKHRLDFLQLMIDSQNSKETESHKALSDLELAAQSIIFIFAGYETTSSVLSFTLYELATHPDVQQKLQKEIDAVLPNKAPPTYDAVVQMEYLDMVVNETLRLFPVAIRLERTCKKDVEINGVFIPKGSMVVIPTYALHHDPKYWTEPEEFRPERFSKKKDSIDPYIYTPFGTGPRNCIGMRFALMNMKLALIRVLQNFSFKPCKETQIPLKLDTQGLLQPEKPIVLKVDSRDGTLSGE
In series [6] the test system is human liver microsomes (HLMs). Nature of the series: Identification of Ket and norKet metabolites in HLM incubates. The class given is in vitro ADME. The settings on record: HLMs 0.5 mg/ml; for metabolite found in HLM incubates of (R,S)-Ket: (R,S)-Ket 10 μM, Fig. 2A; for metabolite found in HLM incubates of (R,S)-norKet: (R,S)-norKet 10 μM, Fig. 2.
For series [7] the following is noted: BPD patients 3 days after dosing of (R,S)-Ket; ref Zhao et al., 2012; cited from earlier work.
The mark [8] stands for this setting: formation of metabolite from (R)-norKet.
The mark [9] stands for this setting: formation of metabolite from (S)-norKet.

As for `N[C@]1(c2ccccc2Cl)CCCCC1=O` [(S)-norKet], the “depletion of substrate from the incubation mixture” value in series [1] (expressed CYP2B6) is recorded as 41.6%; in series [2] it was 41.0%; in series [4], 27.3%. Besides, the “disappearance of substrate, other isoforms (no appreciable effect, cutoff)” value in series [3] (data not shown) is reported as less than 24%.

`N[C@@]1(c2ccccc2Cl)CCCCC1=O` [(R)-norKet]: the figures for the “depletion of substrate from the incubation mixture” value in series [1] (expressed CYP2B6), in series [2] and in series [4] were 47.8%, 34.5% and 35.0%, respectively. For the same molecule, the “disappearance of substrate, other isoforms (no appreciable effect, cutoff)” value in series [3] (data not shown) is listed as less than 24%.

With `NC1(c2ccccc2Cl)CCC(O)CC1=O` [4c, (2S,5S;2R,5R)-HNK], the Vmax is 16.72 pmol/min/pmol P450 in series [1] (setting [8]); 16.3 pmol/min/pmol P450 in series [1] (setting [9]); 1.25 pmol/min/pmol P450 in series [2] (setting [8]); 1.48 pmol/min/pmol P450 in series [2] (setting [9]); 0.038 pmol/min/pmol P450 in series [5] (setting [8]); 0.30 pmol/min/pmol P450 in series [5] (setting [9]). In addition, in series [6], the “metabolite found in HLM incubates of (R,S)-Ket” value (“metabolite found … (R,S)-Ket” below) was “significant concentrations”. The “metabolite found in HLM incubates of (R,S)-norKet” value (shortened to “metabolite found … (R,S)-norKet”) in series [6] is reported as “significant concentrations”.

As for `NC1(c2ccccc2Cl)CCC(O)CC1=O` [4f, (2S,5R;2R,5S)-HNK], the “Clint for formation from (R)-norKet relative to (S)-norKet” value in series [1] (enzyme not given, Table 5, fits CYP2B6) is reported as ~ 10 fold. The Vmax in series [1] (setting [8]) turned out to be 3.98 pmol/min/pmol P450; in series [1] (setting [9]) it was 0.30 pmol/min/pmol P450; in series [2] (setting [8]) it was 0.44 pmol/min/pmol P450; in series [2] (setting [9]), 0.33 pmol/min/pmol P450; in series [5] (setting [8]), 1.69 pmol/min/pmol P450; in series [5] (setting [9]), 5.71 pmol/min/pmol P450. For the same molecule, the “metabolite found … (R,S)-Ket” value in series [6] is on record as “significant concentrations”. The “metabolite found … (R,S)-norKet” value in series [6] is reported as “significant concentrations”.

In the case of `NC1(c2ccccc2Cl)CCCC(O)C1=O` [4b, (2S,6R;2R,6S)-HNK], in series [6], the “metabolite found … (R,S)-Ket” value is recorded as “significant concentrations” and the “metabolite found … (R,S)-norKet” value is recorded as “not detected”. Further, the “generation from (S)- or (R)-norKet by any of the expressed CYPs” value in series [3] (10 expressed CYPs) is given as “not generated”.

For `CNC1(c2ccccc2Cl)CCCC(O)C1=O` (single isomer, unassigned) [5a], the “decrease of substrate concentration in the incubates” value in series [1] (substrate 5a, incubates containing CYP2B6) amounted to 42.5%. Moreover, the “metabolite found … (R,S)-Ket” value in series [6] is reported as “significant concentrations”.

Regarding `NC1(c2ccccc2Cl)CCC=CC1=O` (stereo not shown) [DHNK, 5,6-dehydronorketamine], the Vmax is listed as 13.0 pmol/min/pmol P450 in series [1] (setting [8]); 7.61 pmol/min/pmol P450 in series [1] (setting [9]); 0.98 pmol/min/pmol P450 in series [2] (setting [8]); 0.92 pmol/min/pmol P450 in series [2] (setting [9]); 0.079 pmol/min/pmol P450 in series [5] (setting [8]); 1.96 pmol/min/pmol P450 in series [5] (setting [9]). Further, in series [7], the plasma concentration is more than 8 ng/mL. Moreover, the “metabolite found … (R,S)-Ket” value in series [6] is “significant concentrations”. Further, the “metabolite found … (R,S)-norKet” value in series [6] is given as “significant concentrations”.

`NC1(c2ccccc2Cl)CCCC(O)C1=O` [4a, (2S,6S;2R,6R)-HNK]: the Vmax in series [1] (setting [8]) is recorded as 0.76 pmol/min/pmol P450; in series [1] (setting [9]), 0.56 pmol/min/pmol P450; in series [2] (setting [8]), 8.18 pmol/min/pmol P450; in series [2] (setting [9]), 3.9 pmol/min/pmol P450; in series [5] (setting [8]), 0.29 pmol/min/pmol P450; in series [5] (setting [9]), 3.87 pmol/min/pmol P450. Moreover, the “N-demethylated metabolite formed (highest rate)” value in series [1] (substrate 5a, expressed CYP2B6) was found to be 201.6 ng/mL. The plasma concentration in series [7] is more than 8 ng/mL. Moreover, in series [6], the “metabolite found … (R,S)-Ket” value was “significant concentrations”. The “metabolite found … (R,S)-norKet” value in series [6] is listed as “significant concentrations”. Moreover, in series [3] (substrate 5a, expressed CYPs other than CYP2B6, data not shown), the “metabolite formation by other CYPs” value was less than 13 ng/mL.

Turning to `CNC1(c2ccccc2Cl)CCCC(O)C1=O` (single isomer, unassigned) [5b], in series [6], the “metabolite found … (R,S)-Ket” value is on record as “significant concentrations”.

Regarding `NC1(c2ccccc2Cl)CCCCC1=O` (racemic) [(R,S)-norKet, norketamine], the “metabolite found … (R,S)-Ket” value in series [6] is recorded as “significant concentrations”.

For `NC1(c2ccccc2Cl)CC(O)CCC1=O` [4d, (2S,4S;2R,4R)-HNK], the Vmax is 0.78 pmol/min/pmol P450 in series [1] (setting [8]); 3.34 pmol/min/pmol P450 in series [1] (setting [9]); 1.28 pmol/min/pmol P450 in series [2] (setting [8]); 4.67 pmol/min/pmol P450 in series [2] (setting [9]); 0.029 pmol/min/pmol P450 in series [5] (setting [8]); 0.20 pmol/min/pmol P450 in series [5] (setting [9]). Moreover, the “metabolite found … (R,S)-Ket” value in series [6] is “trace amounts”. In addition, the “metabolite found … (R,S)-norKet” value in series [6] is recorded as “trace amounts”.

Take `NC1(c2ccccc2Cl)CC(O)CCC1=O` [4e, (2S,4R;2R,4S)-HNK]: in series [5] (setting [8]), the Vmax came to 0.087 pmol/min/pmol P450. Moreover, the Vmax in series [5] (setting [9]) worked out at 3.14 pmol/min/pmol P450. Moreover, in series [6], the “metabolite found … (R,S)-Ket” value was “trace amounts” and the “metabolite found … (R,S)-norKet” value is on record as “trace amounts”.

The values are drawn from paper PMC3426663 (Xenobiotica; the fate of foreign compounds in biological …, 2012).
